According to ChEMBL document CHEMBL1275449, “Potent in vitro antifungal activities of naturally occurring acetylenic acids” (Antimicrob Agents Chemother, 2008):
In brackets after ≈: the same amount, converted by molar mass. Activity calls are given as the source filed them. No cut-off for these calls is given here.

Tests used:
Cryptococcus neoformans [1] = assay: Antifungal activity against Cryptococcus neoformans ATCC 90113 after 72 hrs by CLSI method; format: functional, organism-based; settings: ATCC 90113, 72 h
Method in brief: (§1)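 SD broth replaced RPMI because growth in RPMI was poor; other CLSI conditions were kept. Inoculum was 1.5 × 10³ CFU/ml from colonies on SD agar, checked by plating. Twofold serial dilutions (11 concentrations) in 20% DMSO-saline were tested in duplicate. OD530 was read before and after incubation at 35°C for 72 h. Percent growth gave IC50; the MIC is the lowest concentration with no detectable growth.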

Candida albicans [2] = assay: Antifungal activity against Candida albicans ATCC 200955 after 48 hrs by CLSI method; format: functional, organism-based; settings: ATCC 200955, 48 h
Method in brief: (§2)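 CLSI broth microdilution. Colonies from 24–72 h SD agar suspended in saline and sized by OD630 standard curve. Inoculum 1.5 × 10³ CFU/ml (final) in RPMI 1640 (0.2% dextrose, 0.03% glutamine, 0.165 M MOPS, pH 7.0). Twofold dilutions (11 levels) from 20% DMSO-saline, in duplicate. 35°C for 48 h, OD530 read before and after. IC50 fitted from % growth. MIC: no detectable growth. MFC: subculture onto SD agar.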

Candida albicans [3] = assay: Antifungal activity against Candida albicans ATCC 14053 at 68.3 uM after 48 hrs by CLSI method; format: functional, organism-based
Aspergillus fumigatus [4] = assay: Antifungal activity against Aspergillus fumigatus ATCC 90906 after 48 h by CLSI method; settings: ATCC 90906, 48 h
Candida albicans [5] = assay: Antifungal activity against Fluconazole resistant Candida albicans clinical isolate 17 after 48 hrs by CLSI method; format: functional, organism-based; method in brief: as §2
Trichophyton rubrum [6] = assay: Antifungal activity against Trichophyton rubrum ATCC MYA-4438 by CLSI method; format: functional, organism-based
Method in brief: (§3)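 Growth scraped from 1- to 6-week-old potato dextrose slants and filtered through Miracloth. Diluted in 5% Alamar blue-RPMI 1640 (MOPS pH 7.0) to 2.7 × 10⁴ CFU/ml. Eleven twofold dilutions in duplicate. Fluorescence at 544 nm excitation/590 nm emission read before and after 35°C, 5 days. IC50 fitted from percent growth. MIC taken as no detectable growth; MFC from clear or blue wells plated on PD agar.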

Nakaseomyces glabratus = assay: Antifungal activity against Candida glabrata ATCC 90030 at 68.3 uM after 48 hrs by CLSI method; format: functional, organism-based
Method in brief: (§4)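 Candida inocula came from 24–72-h SD agar colonies suspended in saline. They were diluted by OD630 standard curve into RPMI 1640 (0.2% dextrose, 0.03% glutamine, 0.165 M MOPS, pH 7.0) to 1.5 × 10³ CFU/ml. Compounds were run as 11 twofold dilutions in 20% DMSO-saline, in duplicate, at 35°C for 48 h, with OD530 read before and after. Percent growth at the top concentration, IC50, MIC, and MFC (SD agar plating) were derived.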

Candida albicans [7] = assay: Antifungal activity against Fluconazole resistant Candida albicans isolate 17 at 68.3 uM after 48 hrs by CLSI method; format: functional, organism-based
Method in brief: (§5)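 Candida in CLSI broth microdilution. Saline colony suspension set to 1.5 × 10³ CFU/ml (final) in MOPS-buffered RPMI 1640, pH 7.0. Test agent given as twofold serial dilutions in 20% DMSO-saline, duplicate wells. 35°C for 48 h. Growth read as OD530 before and after incubation. Percent inhibition scored at the highest test concentration.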

Candida tropicalis [8] = assay: Antifungal activity against Candida tropicalis ATCC 750 after 48 hrs by CLSI method; format: functional, organism-based; settings: ATCC 750, 48 h
Method in brief: (§6)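 Yeast suspensions made from 3-5 colonies off 24-72 h SD agar plates in saline. They were diluted by OD630 standard curve in RPMI 1640 (0.2% dextrose, 0.03% glutamine, 0.165 M MOPS, pH 7.0) to 1.5 × 10³ CFU/ml. Twofold dilutions (11 concentrations, 20% DMSO-saline) run in duplicate. OD530 read before and after 35°C, 48 h. Line values are top test concentrations; no-growth endpoints give MIC/MFC.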

Aspergillus niger [9] = assay: Antifungal activity against Aspergillus niger ATCC 16404 at 68.3 uM after 48 hrs by CLSI method; format: functional, organism-based
Candida tropicalis [10] = assay: Antifungal activity against Candida tropicalis ATCC 750 at 68.3 uM after 48 hrs by CLSI method; format: functional, organism-based; method in brief: as §6
Candida albicans [11] = assay: Antifungal activity against Candida albicans ATCC 90028 after 48 hrs by CLSI method; format: functional, organism-based; settings: ATCC 90028, 48 h; method in brief: as §2
Cryptococcus neoformans [12] = assay: Antifungal activity against Cryptococcus neoformans ATCC 66031 after 72 hrs by CLSI method; format: functional, organism-based; settings: ATCC 66031, 72 h; method in brief: as §1
Candida albicans [13] = assay: Antifungal activity against Candida albicans ATCC 90028 at 68.3 uM after 48 hrs by CLSI method; format: functional, organism-based; method in brief: as §4
Trichophyton rubrum [14] = assay: Antifungal activity against Trichophyton rubrum ATCC MYA-4438 at 68.3 uM after 5 days by CLSI method; format: functional, organism-based
Candida albicans [15] = assay: Antifungal activity against Fluconazole resistant Candida albicans clinical isolate 1 after 48 hrs by CLSI method; format: functional, organism-based; method in brief: as §2
[16] = test system: Trichophyton mentagrophytes; assay: Antifungal activity against Trichophyton mentagrophytes ATCC 9533 by CLSI method; format: functional, organism-based; method in brief: as §3
Candida parapsilosis [17] = assay: Antifungal activity against Candida parapsilosis ATCC 22019 after 48 hrs by CLSI method; format: functional, organism-based; settings: Lodderomyces parapsilosis, ATCC 22019, 48 h; method in brief: as §6
Candida albicans [18] = assay: Antifungal activity against Fluconazole resistant Candida albicans isolate 1 at 68.3 uM after 48 hrs by CLSI method; format: functional, organism-based; method in brief: as §5
[19] = test system: Trichophyton mentagrophytes; assay: Antifungal activity against Trichophyton mentagrophytes ATCC MYA-4439 by CLSI method; format: functional, organism-based; method in brief: as §3
Pichia kudriavzevii [20] = assay: Antifungal activity against Candida krusei ATCC 6258 after 48 hrs by CLSI method; format: functional, organism-based; settings: ATCC 6258, 48 h; method in brief: as §4
Candida albicans [21] = assay: Antifungal activity against Candida albicans ATCC 32354 at 68.3 uM after 48 hrs by CLSI method; format: functional, organism-based; method in brief: as §4
Candida albicans [22] = assay: Antifungal activity against Candida albicans ATCC 60193 after 48 hrs by CLSI method; format: functional, organism-based; settings: ATCC 60193, 48 h; method in brief: as §2
Trichophyton rubrum [23] = assay: Antifungal activity against Trichophyton rubrum ATCC 10218 by CLSI method; format: functional, organism-based; method in brief: as §3
Pichia kudriavzevii [24] = assay: Antifungal activity against Candida krusei ATCC 6258 at 68.3 uM after 48 hrs by CLSI method; format: functional, organism-based; method in brief: as §6
Aspergillus flavus = assay: Antifungal activity against Aspergillus flavus ATCC 204304 after 48 h by CLSI method; settings: ATCC 204304, 48 h
Candida albicans [25] = assay: Antifungal activity against Candida albicans ATCC 14053 after 48 hrs by CLSI method; format: functional, organism-based; settings: ATCC 14053, 48 h; method in brief: as §2
Candida albicans [26] = assay: Antifungal activity against Candida albicans ATCC 200955 at 68.3 uM after 48 hrs by CLSI method; format: functional, organism-based; method in brief: as §4
Candida albicans [27] = assay: Antifungal activity against Candida albicans ATCC 32354 after 48 hrs by CLSI method; format: functional, organism-based; settings: ATCC 32354, 48 h; method in brief: as §2
Aspergillus fumigatus [28] = assay: Antifungal activity against Aspergillus fumigatus ATCC 204305 at 68.3 uM after 48 hrs by CLSI method; format: functional, organism-based
Aspergillus niger [29] = assay: Antifungal activity against Aspergillus niger ATCC 16404 after 48 h by CLSI method; settings: ATCC 16404, 48 h
Aspergillus fumigatus [30] = assay: Antifungal activity against Aspergillus fumigatus ATCC 204305 after 48 h by CLSI method; settings: ATCC 204305, 48 h
Candida albicans [31] = assay: Antifungal activity against Candida albicans ATCC 60193 at 68.3 uM after 48 hrs by CLSI method; format: functional, organism-based; method in brief: as §4
Aspergillus fumigatus [32] = assay: Antifungal activity against Aspergillus fumigatus ATCC 90906 at 68.3 uM after 48 hrs by CLSI method; format: functional, organism-based
Candida parapsilosis [33] = assay: Antifungal activity against Candida parapsilosis ATCC 22019 at 68.3 uM after 48 hrs by CLSI method; format: functional, organism-based; method in brief: as §6

Structure (SMILES): CN(C/C=C/C#CC(C)(C)C)Cc1cccc2ccccc12 [TERBINAFINE]
- IC50 (Cryptococcus neoformans [1]): 500 nM
- MFC (Cryptococcus neoformans [1]): 1.1 µM (≈ 0.321 µg/mL)
- MIC (Cryptococcus neoformans [1]): 1.1 µM (≈ 0.321 µg/mL)
- IC50 (Candida albicans [2]): 3100 nM
- MIC (Candida albicans [2]): 51.5 µM (≈ 15 µg/mL)
- Activity (Candida albicans [3]): inactive
- IC50 (Aspergillus fumigatus [4]): 1000 nM
- MIC (Aspergillus fumigatus [4]): 4.3 µM (≈ 1.25 µg/mL)
- IC50 (Candida albicans [5]): > 68300 nM
- IC50 (Trichophyton rubrum [6]): 4200 nM
- MIC (Trichophyton rubrum [6]): 21.4 µM (≈ 6.24 µg/mL)
- Activity (Nakaseomyces glabratus): inactive
- Activity (Candida albicans [7]): inactive
- IC50 (Candida tropicalis [8]): 45400 nM
- Activity (Aspergillus niger [9]): inactive
- Activity (Candida tropicalis [10]): inactive
- IC50 (Candida albicans [11]): 10800 nM
- IC50 (Cryptococcus neoformans [12]): 400 nM
- MFC (Cryptococcus neoformans [12]): 8.6 µM (≈ 2.51 µg/mL)
- MIC (Cryptococcus neoformans [12]): 4.3 µM (≈ 1.25 µg/mL)
- Activity (Candida albicans [13]): inactive
- Activity (Trichophyton rubrum [14]): inactive
- IC50 (Candida albicans [15]): 11200 nM
- IC50 [16]: < 20 nM
- MFC [16]: 0.27 µM (≈ 0.0787 µg/mL)
- MIC [16]: 0.05 µM (≈ 0.0146 µg/mL)
- IC50 (Candida parapsilosis [17]): 400 nM
- MIC (Candida parapsilosis [17]): 42.9 µM (≈ 12.5 µg/mL)
- Activity (Candida albicans [18]): inactive
- IC50 [19]: < 20 nM
- MFC [19]: 0.27 µM (≈ 0.0787 µg/mL)
- MIC [19]: 0.17 µM (≈ 0.0495 µg/mL)
- IC50 (Pichia kudriavzevii [20]): > 68300 nM
- Activity (Candida albicans [21]): inactive
- IC50 (Candida albicans [22]): 5300 nM
- IC50 (Trichophyton rubrum [23]): < 20 nM
- MFC (Trichophyton rubrum [23]): 0.13 µM (≈ 0.0379 µg/mL)
- MIC (Trichophyton rubrum [23]): 0.1 µM (≈ 0.0291 µg/mL)
- Activity (Pichia kudriavzevii [24]): inactive
- IC50 (Aspergillus flavus): 300 nM
- MFC (Aspergillus flavus): 8.6 µM (≈ 2.51 µg/mL)
- MIC (Aspergillus flavus): 2.1 µM (≈ 0.612 µg/mL)
- IC50 (Candida albicans [25]): 13700 nM
- Activity (Candida albicans [26]): inactive
- IC50 (Candida albicans [27]): 2600 nM
- Activity (Aspergillus fumigatus [28]): inactive
- IC50 (Aspergillus niger [29]): 700 nM
- MIC (Aspergillus niger [29]): 2.1 µM (≈ 0.612 µg/mL)
- IC50 (Aspergillus fumigatus [30]): 1100 nM
- MIC (Aspergillus fumigatus [30]): 4.3 µM (≈ 1.25 µg/mL)
- Activity (Candida albicans [31]): inactive
- Activity (Aspergillus fumigatus [32]): inactive
- Activity (Candida parapsilosis [33]): inactive
